Data set [1] concerns the target T1, Procathepsin L (Homo sapiens, UniProt P07711). Briefly: Inhibition of human cathepsin L assessed as second order rate constant using Cbz-Phe-Arg-AMC as substrate after 10 mins by fluorescence assay.
Target sequence in this assay (P07711 114-333 limits assumed): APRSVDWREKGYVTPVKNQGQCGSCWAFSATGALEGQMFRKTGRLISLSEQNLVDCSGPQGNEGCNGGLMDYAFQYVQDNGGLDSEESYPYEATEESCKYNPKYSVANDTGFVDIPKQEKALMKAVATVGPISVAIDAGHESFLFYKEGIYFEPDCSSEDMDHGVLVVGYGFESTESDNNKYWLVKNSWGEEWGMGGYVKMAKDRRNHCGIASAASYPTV
Data set [2] deals with Rhodesain (Trypanosoma brucei rhodesiense) (UniProt Q95PM0). As to the kind of experiment: Inhibition of recombinant Trypanosoma brucei rhodesiense rhodesain expressed in Pichia pastoris assessed as first order rate constant using Cbz-Phe-Arg-AMC as substrate after 30 mins by fluorescence assay. An outline of the steps: (§1)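 Recombinant rhodesain with fluorogenic substrate Cbz-Phe-Arg-AMC. Preliminary screen at a fixed inhibitor concentration of 50 µM. Equal volume of DMSO served as negative control and E-64 as irreversible positive control. Active compounds went on to continuous assays at seven concentrations, from minimally to fully inhibitory, giving kinac (min-1), Ki (nM) and k2nd = kinac/Ki (M-1 min-1).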
Sequence of Rhodesain (Trypanosoma brucei rhodesiense) (Q95PM0 1-450): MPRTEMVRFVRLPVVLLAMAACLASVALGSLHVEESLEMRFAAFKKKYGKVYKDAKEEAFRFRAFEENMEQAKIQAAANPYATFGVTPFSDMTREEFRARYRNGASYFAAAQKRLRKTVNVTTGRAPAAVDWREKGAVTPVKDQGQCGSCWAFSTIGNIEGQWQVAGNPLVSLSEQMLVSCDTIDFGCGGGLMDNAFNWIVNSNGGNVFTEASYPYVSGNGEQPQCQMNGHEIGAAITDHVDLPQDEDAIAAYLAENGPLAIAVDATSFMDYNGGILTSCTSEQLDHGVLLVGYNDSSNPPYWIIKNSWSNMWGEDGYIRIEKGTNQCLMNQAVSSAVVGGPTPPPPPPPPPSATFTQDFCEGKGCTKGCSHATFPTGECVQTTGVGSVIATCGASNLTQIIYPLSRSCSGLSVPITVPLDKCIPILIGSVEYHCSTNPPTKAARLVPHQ

The test system of data set [3] is Trypanosoma brucei brucei. Briefly: Inhibition of trypanothione synthetase in blood stream of Trypanosoma brucei brucei assessed as cellular content of free trypanothione at 3 uM after 24 hrs by HPLC analysis (reference value: 340 uM). An outline of the steps: (§2)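 Bloodstream-form T. brucei were seeded at 1 x10^5 cells/ml and treated for 24 h, with untreated cells as control. Free thiols (GSH, T(SH)2), and free thiols plus disulfides (GSSG, TS2), were labelled with monobromobimane and quantified by HPLC. Values are mean ± SD of three independent experiments.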

Data set [4] has as its system Trypanosoma brucei brucei. As to the kind of experiment: Effect on glutathione level in blood stream of Trypanosoma brucei brucei at 3 uM after 24 hrs by HPLC analysis. The format is functional. An outline of the steps:
as §2

Data set [5] in a line: Cytotoxicity against human HeLa cells assessed as decrease in cell viability after 48 hrs by MTT assay. The format is cell-based.
Data set [6] deals with T1, Procathepsin L. As to the kind of experiment: Inhibition of human cathepsin L using Cbz-Phe-Arg-AMC as substrate after 10 mins by fluorescence assay.
Target sequence in this assay (P07711 whole entry): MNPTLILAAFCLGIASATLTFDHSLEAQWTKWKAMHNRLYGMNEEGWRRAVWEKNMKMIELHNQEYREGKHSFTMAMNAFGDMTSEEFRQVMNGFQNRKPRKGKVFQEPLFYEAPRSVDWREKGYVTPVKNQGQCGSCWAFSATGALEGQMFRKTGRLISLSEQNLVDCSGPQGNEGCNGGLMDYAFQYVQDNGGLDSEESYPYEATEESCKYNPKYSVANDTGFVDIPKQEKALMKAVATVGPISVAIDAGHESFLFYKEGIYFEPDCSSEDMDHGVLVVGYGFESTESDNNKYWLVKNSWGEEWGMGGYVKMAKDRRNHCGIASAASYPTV
The subject of data set [7] is Plasmodium falciparum. Briefly: Antiparasitic activity against Plasmodium falciparum W2 after 48 hrs by YOYO-1 probe-based flow cytometry. Type of data set: functional. The conditions noted are these: W2, 48 h. (In flow cytometry, cells or beads pass a laser one at a time.)
Data set [8] has as its system Trypanosoma brucei brucei. Briefly: Antiparasitic activity against bloodstream form of Trypanosoma brucei brucei 449 after 48 hrs by ATPlite assay. Type of data set: functional. The conditions noted are these: Trypanosoma brucei, 449, 48 h. For orientation: In ATP-based viability assays light output follows the ATP content of the culture.
In data set [9] the test system is Trypanosoma brucei brucei. As to the kind of experiment: Antiparasitic activity against bloodstream form of Trypanosoma brucei brucei 449 after 24 hrs by ATPlite assay. The format is functional. Conditions: Trypanosoma brucei, 449, 24 h.
Data set [10] deals with T2, Falcipain 2 (Plasmodium falciparum, UniProt Q9N6S8).
T2 sequence (Q9N6S8 whole entry): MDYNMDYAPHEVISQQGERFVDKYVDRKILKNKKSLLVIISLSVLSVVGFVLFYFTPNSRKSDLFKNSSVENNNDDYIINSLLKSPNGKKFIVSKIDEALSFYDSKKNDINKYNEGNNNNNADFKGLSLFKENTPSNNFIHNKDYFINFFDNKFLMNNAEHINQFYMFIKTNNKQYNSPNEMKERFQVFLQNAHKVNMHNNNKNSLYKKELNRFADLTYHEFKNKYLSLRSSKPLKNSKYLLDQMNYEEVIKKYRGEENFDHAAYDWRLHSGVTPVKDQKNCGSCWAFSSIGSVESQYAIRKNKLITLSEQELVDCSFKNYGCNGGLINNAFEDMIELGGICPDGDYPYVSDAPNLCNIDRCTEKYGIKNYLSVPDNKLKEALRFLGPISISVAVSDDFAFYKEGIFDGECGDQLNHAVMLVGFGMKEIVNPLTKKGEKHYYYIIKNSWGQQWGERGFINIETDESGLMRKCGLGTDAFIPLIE
Briefly: Inhibition of recombinant Plasmodium falciparum falcipain-2 expressed in Escherichia coli M15(pREP4) using Cbz-Phe-Arg-AMC as substrate by fluorescence assay.

Data set [11] is described as follows: Selectivity index, ratio of CC50 for human HeLa cells to EC50 for Trypanosoma brucei brucei 449 for 48 hrs. Type of data set: toxicity, cell-based. Conditions: read-out: Ratio CC50/EC50.
Data set [12] concerns the target Rhodesain (Trypanosoma brucei rhodesiense, UniProt Q95PM0). Briefly: Inhibition of recombinant Trypanosoma brucei rhodesiense rhodesain expressed in Pichia pastoris using Cbz-Phe-Arg-AMC as substrate after 30 min by fluorescence assay. An outline of the steps: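 Recombinant rhodesain with fluorogenic Cbz-Phe-Arg-AMC substrate. Compounds were first screened at a fixed 50 µM, with DMSO as negative control and an irreversible clan CA cysteine-protease inhibitor as positive control. Continuous assays at seven inhibitor concentrations, from minimally to fully inhibitory, gave kinac (min-1) and Ki, with k2nd = kinac/Ki (M-1 min-1).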

The test system of data set [13] is Trypanosoma brucei brucei. As to the kind of experiment: Inhibition of trypanothione synthetase in blood stream of Trypanosoma brucei brucei assessed as cellular content of free trypanothione after 24 hrs by HPLC analysis. An outline of the steps:
as §2

Data set [14] concerns the target Rhodesain (Trypanosoma brucei rhodesiense) (UniProt Q95PM0). Briefly: Inhibition of recombinant Trypanosoma brucei rhodesiense rhodesain expressed in Pichia pastoris assessed as second order rate constant using Cbz-Phe-Arg-AMC as substrate after 30 mins by fluorescence assay. An outline of the steps: as §1
In data set [15] the test system is Trypanosoma brucei brucei. Briefly: Effect on protein bound glutathione level in blood stream of Trypanosoma brucei brucei. Type of data set: functional.
For data set [16], the target named is T1, Procathepsin L. Briefly: Inhibition of human cathepsin L assessed as first order rate constant using Cbz-Phe-Arg-AMC as substrate after 10 mins by fluorescence assay.
Target sequence in this assay (P07711 114-333 limits assumed): as the sequence (P07711 114-333 limits assumed) above

From ChEMBL document CHEMBL4038340, “Development of Novel Peptide-Based Michael Acceptors Targeting Rhodesain and Falcipain-2 for the Treatment of Neglected Tropical Diseases (NTDs)” (J Med Chem, 2017) come the findings set out here.

Activity calls are given as the source filed them. No cut-off for these calls is given here.

Sequence of Rhodesain (Q95PM0 whole entry): as the sequence (Q95PM0 1-450) above

With `CC(=O)/C=C/[C@H](CCc1ccccc1)NC(=O)[C@H](Cc1ccccc1)NC(=O)OCc1ccccc1`, the K in data set [1] came out at 5750 ×10³ /M/min; in data set [14], 67000 ×10³ /M/min. Also, the Kinact in data set [2] worked out at 0.00255 min⁻¹; in data set [16], 0.002 min⁻¹. In addition, the Activity in data set [3] is 160 µM; in data set [4], “Dose-dependent effect”. Also, the cytotoxic concentration (CC50) at 48 h in data set [5] amounted to 7.9 µM. Besides, the Ki in data set [6] came out at 0.0004 µM; in data set [12], 0.038 nM. Besides, the EC50 turned out to be 7.03 µM in data set [7], 2.97 µM in data set [8] and 3.18 µM in [9]. The IC50 in data set [10] came to 3.01 µM. The selectivity ratio at 48 h in data set [11] was determined as 2.6. Also, the inhibition entry in data set [13] was “Dose-dependent effect”. Besides, the result in data set [15] was inactive.

The term CC50 denotes the concentration at which the toxic effect on the cells reaches its halfway point. What is called Ki is a measure of affinity in units of concentration, obtained from inhibition or displacement. One may read the EC50 as the concentration giving half of the maximal effect. Usually IC50 stands for the concentration that gives 50% inhibition.
